# Experiments:
# Type in all cases: functional
# [1] = species on record: Mus musculus; assay: Immunoregulatory activity against mouse contact sensitivity was evaluated as percent change
# In short: (§1)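 Male C57B1/6 mice were sensitized with 0.1 mL of 5% oxazolone in absolute ethanol on the clipped abdomen. At 45 h the left hind leg was challenged with 5% oxazolone. Compound was given po in 0.5% tragacanth. Edema was read plethysmographically 24 h later as left minus right leg volume. Six mice vs eight controls; Student's t test.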
# [2] = system: Rattus norvegicus; assay: Percent change in immune R16 inflammatory lesions in rat adjuvant-induced arthritis at 50 mg/kg
# In short: (§2)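 Male Wistar rats received 0.75 mg M. butyricum in paraffin oil intradermally into the left hindpaw. Compounds were given daily po in 0.5% tragacanth from the injection day for 17 days, skipping days 4, 5, 11 and 12. Leg volumes were read by mercury displacement: left leg on day 3, both legs on day 16. Eight treated rats vs 16 vehicle controls; Student's t test. ED25 is the dose giving a 25% volume decrease, from at least three doses, with 95% limits by Fieller's theorem.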
# [3] = system: Rattus norvegicus; assay: Percent change in nonimmune L3 inflammatory lesions in rat adjuvant-induced arthritis at 50 mg/kg; in short: as §2
# [4] = system: Rattus norvegicus; assay: Percent change in nonimmune L16 inflammatory lesions in rat adjuvant-induced arthritis at 50 mg/kg; in short: as §2
# [5] = system: Rattus norvegicus; assay: Compound was tested by carrageenan -induced paw edema for percent change in paw volume of control sham operated rats at 100 mg/kg.
# In short: (§3)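 Normal, adrenalectomized or sham-operated Lewis rats were dosed po in 0.5% tragacanth, hydrated. 1 h later paw volume was read, then […] of 1% carrageenan in 0.9% saline was injected into the right hindpaw plantar surface. Volume was re-read at 3 h. Percent change, treated vs control; Student's t test.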
# [6] = species on record: Mus musculus; assay: Immunoregulatory activity against oxazolone induced mouse contact sensitivity was evaluated as percent change; in short: as §1
# [7] = system: Rattus norvegicus; assay: Compound was tested by carrageenan-induced paw edema for percent change in paw volume of control sham operated rats at 50 mg/kg; the %change is Not statistically significant; in short: as §3
# [8] = system: Rattus norvegicus; assay: The compound was tested for percent change in immune R16 inflammatory lesions in rat adjuvant-induced arthritis at 50 mg/kg; in short: as §2
# [9] = system: Rattus norvegicus; assay: The compound was tested for percent change in nonimmune L3 inflammatory lesions in rat adjuvant-induced arthritis at 50 mg/kg; the %change is Not statistically significant; in short: as §2
# [10] = system: Rattus norvegicus; assay: The compound was tested for percent change in nonimmune L16 inflammatory lesions in rat adjuvant-induced arthritis at 50 mg/kg; in short: as §2
# [11] = system: Rattus norvegicus; assay: Compound was tested by carrageenan -induced paw edema for percent change in paw volume of control sham operated rats at 50 mg/kg.; in short: as §3
# [12] = system: Rattus norvegicus; assay: The compound was tested for percent change in nonimmune L3 inflammatory lesions in rat adjuvant-induced arthritis at 50 mg/kg; in short: as §2
SMILES,Change [1] [%],Change [2] [%],Change [3] [%],Change [4] [%],Change [5] [%],Change [6] [%],Change [7] [%],Change [8] [%],Change [9] [%],Change [10] [%],Change [11] [%],Change [12] [%]
COc1ccc(-c2nc3n(c2-c2ccc(F)cc2)CCS3)cc1,103,6,11,-4,–,–,–,–,–,–,–,–
FC(F)(F)c1ccc(-c2nc3n(c2-c2ccc(C(F)(F)F)cc2)CCS3)cc1,89,1,0,12,4,–,–,–,–,–,–,–
C[S+]([O-])c1ccc(-c2nc3n(c2-c2ccc([S+](C)[O-])cc2)CCS3)cc1 (stereo not drawn),117,-19,-25,-27,–,–,–,–,–,–,–,–
O=S1(=O)CCn2c1nc(-c1ccc(F)cc1)c2-c1ccc(F)cc1,–,–,–,–,–,20,3,-34,-6,-17,–,–
COc1ccc(-c2nc3n(c2-c2ccc(OC)c(C)c2)CCS3)cc1C,30,-19,-16,-20,–,–,–,–,–,–,–,–
CC(C)(C)C(=O)Nc1ccc(-c2nc3n(c2-c2ccc(NC(=O)C(C)(C)C)cc2)CCS3)cc1,15,-1,-4,-3,–,–,–,–,–,–,–,–
Cc1ccc(-c2nc3n(c2-c2ccc(C)cc2)CCS3)cc1,86,-7,-6,0,–,–,–,–,–,–,–,–
COc1ccc(-c2c(-c3ccccc3)nc3n2CCS3)cc1OC,69,11,5,1,–,–,–,–,–,–,–,–
CSc1ccc(-c2c(-c3ccc(F)cc3)nc3n2CCS3)cc1,122,-30,-16,-30,–,–,–,–,–,–,–,–
c1cc2c(cc1-c1nc3n(c1-c1ccc4c(c1)OCO4)CCS3)OCO2,16,-27,-18,-23,–,–,–,–,–,–,–,–
Cl.Fc1ccc(-c2nc3n(c2-c2ccc(F)cc2)CCS3)cc1,79,-49,-39,-36,6,–,–,–,–,–,-9,–
COc1cccc(-c2nc3n(c2-c2cccc(OC)c2)CCS3)c1,166,-16,0,-4,-3,–,–,–,–,–,–,–
Oc1ccc(-c2nc3n(c2-c2ccc(O)cc2)CCS3)cc1,122,9,-9,-7,–,–,–,–,–,–,–,–
CCSc1nc(-c2ccc(OC)cc2)c(-c2ccc(OC)cc2)[nH]1,119,-37,-31,-42,–,–,–,–,–,–,–,–
Cc1cccc(-c2nc3n(c2-c2cccc(C)c2)CCS3)c1,38,-5,-14,-13,–,–,–,–,–,–,–,–
COc1ccc(-c2nc3n(c2-c2ccc(OC)cc2)C(=O)CS3)cc1,25,0,-4,4,–,–,–,–,–,–,–,–
CSc1ccc(-c2nc3n(c2-c2ccc(SC)cc2)CCS3)cc1,73,-38,-25,-36,–,–,–,–,–,–,-33,–
COc1ccc(-c2c(-c3ccc(F)cc3)nc3n2CC[S+]3[O-])cc1 (stereo not drawn),–,–,–,–,–,65,–,-39,–,-39,–,-35
CCN(C(C)=O)c1ccc(-c2nc3n(c2-c2ccc(N(CC)C(C)=O)cc2)CCS3)cc1,43,-10,-4,-1,–,–,–,–,–,–,–,–
CCCCOc1ccc(-c2nc3n(c2-c2ccc(OCCCC)cc2)CCS3)cc1,130,2,5,2,–,–,–,–,–,–,–,–
CSc1ccc(-c2nc3n(c2-c2ccc(F)cc2)CCS3)cc1,44,6,-14,0,–,–,–,–,–,–,–,–
CC(=O)Oc1ccc(-c2nc3n(c2-c2ccc(OC(C)=O)cc2)CCS3)cc1,101,-17,-16,-12,–,–,–,–,–,–,–,–
COc1cc(-c2nc3n(c2-c2cc(OC)c(OC)c(OC)c2)CCS3)cc(OC)c1OC,75,-19,-2,0,–,–,–,–,–,–,–,–
